For 26 compounds, Activity and solubility results are on record in ChEMBL document CHEMBL4422636, “Investigation of the structural requirements for N-methyl-D-aspartate receptor positive and negative allosteric modulators based on 2-naphthoic acid” (Eur J Med Chem, 2019).

The target in data set [1] is Glutamate receptor ionotropic, NMDA 2B (Rattus norvegicus) (UniProt Q00960). In words: Allosteric modulation of rat GluN2B expressed in Xenopus laevis oocytes assessed as L-glutamate/glycine-induced current response at 100 uM at holding potential -60 mV by two-electrode voltage clamp method relative to L-glutamate/glycine. The data set is classed as cell-based. The method in brief: (§1)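 GluN1a with one GluN2 subunit; RNAs mixed 1:1–3 molar, 15–30 ng total injected into Xenopus oocytes, which were held in ND-96 at 17°C for 1–5 days. TEVC at −60 mV in 116 mM NaCl, 2 mM KCl, 0.3 mM BaCl2, 5 mM HEPES, pH 7.4. […] Reported as % of agonist-alone response, mean ± s.e.m., n≥4.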
On the technique in general: Two-electrode voltage clamp is typically applied to oocytes expressing channels or transporters.

Data set [2] is described as follows: Solubility of the compound at 100 uM. The class given is physicochemical. In a few lines:
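Compounds were inspected for visible precipitation at the concentrations used in the oocyte assays.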

For data set [3], the target named is Glutamate receptor ionotropic, NMDA 2B (Rattus norvegicus) (UniProt Q00960). In words: Agonist activity at rat GluN2B expressed in Xenopus laevis oocytes assessed as effect on current response at holding potential -60 mV by two-electrode voltage clamp method relative to L-glutamate/glycine. The class given is cell-based. In a few lines: as §1
Data set [4] deals with Glutamate receptor ionotropic, NMDA 2A (Rattus norvegicus) (UniProt Q00959). In words: Allosteric modulation of rat GluN2A expressed in Xenopus laevis oocytes assessed as L-glutamate/glycine-induced current response at 100 uM at holding potential -60 mV by two-electrode voltage clamp method relative to L-glutamate/glycine. The class given is cell-based. In a few lines: as §1

Data set [5] deals with Glutamate receptor ionotropic, NMDA 2D (Rattus norvegicus) (UniProt Q62645). In words: Agonist activity at rat GluN2D expressed in Xenopus laevis oocytes assessed as effect on current response at holding potential -60 mV by two-electrode voltage clamp method relative to L-glutamate/glycine. The data set is classed as cell-based. In a few lines:
as §1

For data set [6], the target named is Glutamate receptor ionotropic, NMDA 2C (Rattus norvegicus) (UniProt Q00961). In words: Allosteric modulation of rat GluN2C expressed in Xenopus laevis oocytes assessed as L-glutamate/glycine-induced current response at 100 uM at holding potential -60 mV by two-electrode voltage clamp method relative to L-glutamate/glycine. The data set is classed as cell-based. In a few lines:
as §1

The target of data set [7] is Glutamate receptor ionotropic, NMDA 2D (Rattus norvegicus) (UniProt Q62645). In words: Allosteric modulation of rat GluN2D expressed in Xenopus laevis oocytes assessed as L-glutamate/glycine-induced current response at 100 uM at holding potential -60 mV by two-electrode voltage clamp method relative to L-glutamate/glycine. The class given is cell-based. The method in brief: as §1

Data set [8] concerns the target Glutamate receptor ionotropic, NMDA 2C (Rattus norvegicus) (UniProt Q00961). Put plainly: Agonist activity at rat GluN2C expressed in Xenopus laevis oocytes assessed effect on current response at holding potential -60 mV by two-electrode voltage clamp method relative to L-glutamate/glycine. The data set is classed as cell-based. The method in brief:
as §1

The target of data set [9] is Glutamate receptor ionotropic, NMDA 2A (Rattus norvegicus) (UniProt Q00959). In words: Agonist activity at rat GluN2A expressed in Xenopus laevis oocytes assessed effect on current response at holding potential -60 mV by two-electrode voltage clamp method relative to L-glutamate/glycine. The data set is classed as cell-based. The method in brief: as §1

Active and inactive are the calls of the source. The rule behind the calls is not given here.

Chain of Glutamate receptor ionotropic, NMDA 2B (Rattus norvegicus) (Q00960 27-1482 limits assumed): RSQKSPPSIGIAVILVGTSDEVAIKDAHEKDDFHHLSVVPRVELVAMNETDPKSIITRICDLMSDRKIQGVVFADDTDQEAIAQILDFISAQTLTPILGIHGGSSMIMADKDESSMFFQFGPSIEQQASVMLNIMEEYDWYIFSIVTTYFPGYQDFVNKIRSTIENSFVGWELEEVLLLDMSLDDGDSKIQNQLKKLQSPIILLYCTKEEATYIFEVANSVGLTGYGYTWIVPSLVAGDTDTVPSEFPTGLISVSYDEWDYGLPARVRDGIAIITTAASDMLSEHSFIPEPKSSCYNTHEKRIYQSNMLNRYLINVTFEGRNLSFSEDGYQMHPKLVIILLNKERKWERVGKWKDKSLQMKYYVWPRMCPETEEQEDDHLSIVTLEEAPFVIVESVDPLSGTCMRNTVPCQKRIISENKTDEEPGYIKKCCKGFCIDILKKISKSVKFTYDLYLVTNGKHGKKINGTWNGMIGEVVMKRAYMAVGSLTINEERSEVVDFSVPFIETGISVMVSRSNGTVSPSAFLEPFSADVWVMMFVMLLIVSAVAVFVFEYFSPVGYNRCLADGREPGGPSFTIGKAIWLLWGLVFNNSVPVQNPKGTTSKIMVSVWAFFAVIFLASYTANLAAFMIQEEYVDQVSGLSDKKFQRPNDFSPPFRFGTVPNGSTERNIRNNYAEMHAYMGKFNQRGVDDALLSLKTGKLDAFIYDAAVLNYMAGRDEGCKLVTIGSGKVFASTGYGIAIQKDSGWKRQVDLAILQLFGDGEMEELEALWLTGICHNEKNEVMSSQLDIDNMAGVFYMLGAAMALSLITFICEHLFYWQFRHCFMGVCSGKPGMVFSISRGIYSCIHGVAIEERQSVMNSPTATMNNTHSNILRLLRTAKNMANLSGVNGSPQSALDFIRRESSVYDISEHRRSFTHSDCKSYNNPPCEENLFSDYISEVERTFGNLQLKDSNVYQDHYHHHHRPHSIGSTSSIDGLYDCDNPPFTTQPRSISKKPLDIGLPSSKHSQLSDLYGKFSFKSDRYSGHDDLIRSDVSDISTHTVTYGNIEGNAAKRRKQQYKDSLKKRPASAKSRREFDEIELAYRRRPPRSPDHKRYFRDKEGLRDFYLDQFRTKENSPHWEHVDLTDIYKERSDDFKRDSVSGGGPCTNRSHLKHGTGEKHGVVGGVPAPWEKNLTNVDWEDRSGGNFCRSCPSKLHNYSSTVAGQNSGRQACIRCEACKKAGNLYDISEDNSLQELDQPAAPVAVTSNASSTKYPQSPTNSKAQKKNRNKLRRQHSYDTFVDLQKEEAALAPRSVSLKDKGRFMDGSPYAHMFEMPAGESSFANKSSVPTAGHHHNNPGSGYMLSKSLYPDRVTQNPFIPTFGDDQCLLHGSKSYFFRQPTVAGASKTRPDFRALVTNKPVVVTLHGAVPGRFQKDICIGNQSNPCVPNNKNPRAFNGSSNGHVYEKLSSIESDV
Chain of Glutamate receptor ionotropic, NMDA 2D (Rattus norvegicus) (Q62645 whole entry): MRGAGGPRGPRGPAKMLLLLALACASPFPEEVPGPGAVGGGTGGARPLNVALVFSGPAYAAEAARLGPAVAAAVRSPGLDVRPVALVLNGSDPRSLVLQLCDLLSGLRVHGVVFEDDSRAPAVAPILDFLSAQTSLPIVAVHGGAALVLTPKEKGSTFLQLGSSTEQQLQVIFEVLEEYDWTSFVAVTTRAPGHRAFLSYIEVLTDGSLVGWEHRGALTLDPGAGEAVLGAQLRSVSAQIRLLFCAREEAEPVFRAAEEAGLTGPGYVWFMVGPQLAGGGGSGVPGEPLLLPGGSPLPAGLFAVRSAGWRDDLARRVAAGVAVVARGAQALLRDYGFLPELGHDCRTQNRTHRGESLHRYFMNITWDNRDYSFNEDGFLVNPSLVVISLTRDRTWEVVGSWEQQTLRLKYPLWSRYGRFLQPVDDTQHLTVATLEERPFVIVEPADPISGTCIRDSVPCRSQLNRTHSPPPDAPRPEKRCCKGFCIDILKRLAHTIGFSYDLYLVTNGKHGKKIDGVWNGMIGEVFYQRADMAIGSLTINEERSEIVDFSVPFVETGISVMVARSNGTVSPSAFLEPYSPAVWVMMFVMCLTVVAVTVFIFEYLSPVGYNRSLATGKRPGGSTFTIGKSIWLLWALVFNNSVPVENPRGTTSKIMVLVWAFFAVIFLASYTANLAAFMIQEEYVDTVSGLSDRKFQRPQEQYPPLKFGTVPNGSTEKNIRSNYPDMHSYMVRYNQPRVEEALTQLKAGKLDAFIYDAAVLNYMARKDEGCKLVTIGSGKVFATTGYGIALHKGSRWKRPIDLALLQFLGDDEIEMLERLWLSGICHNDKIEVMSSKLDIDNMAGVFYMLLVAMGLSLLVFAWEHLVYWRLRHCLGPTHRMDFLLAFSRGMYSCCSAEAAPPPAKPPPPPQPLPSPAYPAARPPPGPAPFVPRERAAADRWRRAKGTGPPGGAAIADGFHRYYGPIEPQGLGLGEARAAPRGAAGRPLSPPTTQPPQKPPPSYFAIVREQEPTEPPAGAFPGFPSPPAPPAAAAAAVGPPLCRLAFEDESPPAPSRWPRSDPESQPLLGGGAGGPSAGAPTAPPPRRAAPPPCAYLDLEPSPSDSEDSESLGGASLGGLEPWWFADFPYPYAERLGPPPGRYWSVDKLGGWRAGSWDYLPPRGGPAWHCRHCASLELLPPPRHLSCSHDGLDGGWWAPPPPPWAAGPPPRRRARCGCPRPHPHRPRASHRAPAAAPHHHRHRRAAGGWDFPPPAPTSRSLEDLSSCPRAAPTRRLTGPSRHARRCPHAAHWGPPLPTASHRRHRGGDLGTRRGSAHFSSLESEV
Chain of Glutamate receptor ionotropic, NMDA 2A (Rattus norvegicus) (Q00959 23-1464 limits assumed): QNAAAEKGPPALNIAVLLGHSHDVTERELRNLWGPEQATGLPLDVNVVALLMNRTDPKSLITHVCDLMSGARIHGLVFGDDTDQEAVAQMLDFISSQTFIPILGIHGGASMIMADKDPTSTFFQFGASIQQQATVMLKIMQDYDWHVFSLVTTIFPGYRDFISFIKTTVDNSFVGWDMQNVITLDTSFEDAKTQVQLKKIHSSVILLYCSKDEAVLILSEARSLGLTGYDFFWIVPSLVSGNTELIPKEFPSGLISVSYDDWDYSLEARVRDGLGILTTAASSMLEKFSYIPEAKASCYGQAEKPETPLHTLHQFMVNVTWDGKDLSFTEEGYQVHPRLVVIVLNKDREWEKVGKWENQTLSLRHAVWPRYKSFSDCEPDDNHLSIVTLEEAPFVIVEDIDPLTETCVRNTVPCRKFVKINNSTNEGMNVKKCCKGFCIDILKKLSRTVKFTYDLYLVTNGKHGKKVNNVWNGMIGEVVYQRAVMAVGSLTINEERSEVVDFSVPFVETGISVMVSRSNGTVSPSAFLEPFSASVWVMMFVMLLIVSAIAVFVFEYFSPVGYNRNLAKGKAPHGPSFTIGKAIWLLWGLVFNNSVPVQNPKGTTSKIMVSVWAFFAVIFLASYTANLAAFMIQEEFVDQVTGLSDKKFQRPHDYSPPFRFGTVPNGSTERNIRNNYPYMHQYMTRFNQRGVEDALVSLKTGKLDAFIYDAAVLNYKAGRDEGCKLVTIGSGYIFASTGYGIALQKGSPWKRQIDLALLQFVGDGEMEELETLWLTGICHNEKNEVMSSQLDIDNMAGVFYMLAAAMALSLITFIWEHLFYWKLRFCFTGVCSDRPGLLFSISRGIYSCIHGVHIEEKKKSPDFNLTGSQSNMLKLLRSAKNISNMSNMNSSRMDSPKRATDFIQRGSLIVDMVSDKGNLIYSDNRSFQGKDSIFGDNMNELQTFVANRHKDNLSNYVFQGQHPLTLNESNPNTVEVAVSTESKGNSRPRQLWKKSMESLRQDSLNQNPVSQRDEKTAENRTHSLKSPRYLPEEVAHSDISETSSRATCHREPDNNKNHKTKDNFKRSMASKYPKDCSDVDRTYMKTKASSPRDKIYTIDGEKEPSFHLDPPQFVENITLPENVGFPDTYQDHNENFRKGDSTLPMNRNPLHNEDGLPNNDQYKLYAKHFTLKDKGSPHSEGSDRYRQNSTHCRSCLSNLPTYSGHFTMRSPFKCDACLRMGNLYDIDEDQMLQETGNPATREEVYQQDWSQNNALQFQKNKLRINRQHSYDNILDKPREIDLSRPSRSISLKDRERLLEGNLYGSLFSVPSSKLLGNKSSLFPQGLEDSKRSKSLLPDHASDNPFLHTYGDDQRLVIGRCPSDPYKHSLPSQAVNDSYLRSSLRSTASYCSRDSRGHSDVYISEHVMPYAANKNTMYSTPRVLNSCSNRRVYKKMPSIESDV

With `CC(C)CCCc1ccc2cc(C(=O)O)c(O)cc2c1`, the Activity in [1] turned out to be 309%; in data set [4] it was 178%; in data set [6] it was 357%; in [7] it was 301%. In data set [2], the solubility result is listed as “Soluble”. Further, the outcome in data set [3], in [5], in [8] and in [9] was inactive.

Consider `COc1ccccc1/C=C/c1ccc2cc(O)c(C(=O)O)cc2c1`, for which the Activity in data set [1] came to 74%; in [4] it was 105%; in [6], 61.7%; in data set [7] it was 71%. Moreover, the solubility result in [2] was “Soluble”.

For `CC(C)C(=O)OCc1ccc2cc(C(=O)O)ccc2c1`, the Activity is 45% in data set [1], 73% in data set [4], 56% in [6] and 42% in data set [7]. Also, the solubility result in [2] was “Soluble”.

For the compound `O=C(O)c1ccc(/C=C/c2ccc3cc(O)c(C(=O)O)cc3c2)cc1`, the Activity in data set [1] was 89%; in data set [4], 89.7%; in data set [6], 85.2%; in data set [7], 67%. In addition, the solubility result in data set [2] is reported as “Soluble”.

`O=C(O)c1cc2cc(/C=C/c3ccccc3C(=O)O)ccc2cc1O`: the Activity in data set [1] is 84.5%; in data set [4], 92.1%; in data set [6], 83.7%; in data set [7], 103%. Also, the solubility result in data set [2] is “Soluble”.

With `CC(C)CNC(=O)c1ccc2cc(C(=O)O)ccc2c1`, the Activity amounted to 65% in data set [1], 65% in data set [4], 46% in data set [6] and 99% in data set [7]. In addition, in data set [2], the solubility result was “Soluble”.

Consider `CC(C)CCC(=O)c1ccc2cc(C(=O)O)ccc2c1`, for which the Activity in data set [1] amounted to 82%; in data set [4], 128%; in data set [6] it was 99%; in data set [7], 79%. Further, in data set [2], the solubility result is recorded as “Soluble”.

In the case of `CCCCCc1ccc2cc(CC(=O)O)ccc2c1`, the Activity in [1] is 67%; in data set [4] it was 67%; in [6] it was 60%; in data set [7], 37%. Moreover, in [2], the solubility result was “Soluble”. The result in [3], in data set [5], in [8] and in data set [9] was inactive.

In the case of `CCCCCc1ccc2cc(CO)ccc2c1`, the Activity in [1] stood at 84%; in [4] it was 89%; in data set [6] it was 76%; in data set [7] it was 85%. In addition, in data set [2], the solubility result was “Soluble”. Further, the outcome in data set [3], in data set [5], in data set [8] and in [9] was inactive.

In the case of `CC(C)CC#Cc1ccc2cc(C(=O)O)ccc2c1`, the Activity in data set [1] was determined as 99%; in data set [4] it was 104%; in [6] it was 125%; in data set [7], 110%. The solubility entry in data set [2] was “Soluble”. Besides, the result in [3], in data set [5], in [8] and in [9] was inactive.

Consider `CCC/C=C/c1ccc2cc(C(=O)O)ccc2c1`, for which the Activity was 58% in data set [1], 51% in [4], 82% in [6] and 68% in data set [7]. In addition, the solubility result in data set [2] is listed as “Soluble”. The result in data set [3], in data set [5], in [8] and in data set [9] was inactive.

For `CC(CCCc1ccc2cc(C(=O)O)ccc2c1)C(=O)O` (racemic), the Activity in data set [1] is 85%; in data set [4], 110%; in data set [6], 98%; in data set [7], 107%. In data set [2], the solubility entry is “Soluble”. For the same compound, the result in [3], in [5], in [8] and in [9] was inactive.

In the case of `O=C(O)c1cc2cc(CCc3ccccc3)ccc2cc1O`, the Activity in data set [1] came to 54.3%; in data set [4], 71.4%; in data set [6], 46.8%; in data set [7], 32.1%. In addition, in data set [2], the solubility entry is recorded as “Soluble”.

With `O=C(O)c1cc2cc(CCc3ccccc3C(=O)O)ccc2cc1O`, the Activity in data set [1] was 85.2%; in data set [4], 91.8%; in [6], 94.1%; in data set [7] it was 80.7%. For the same compound, in [2], the solubility entry is listed as “Soluble”.

In the case of `CCCCOc1ccc2cc(C(=O)O)ccc2c1`, the Activity in data set [1] turned out to be 46%; in [4] it was 55%; in data set [6] it was 63%; in data set [7], 57%. Further, the solubility result in data set [2] was “Soluble”. Further, the outcome in [3], in [5], in data set [8] and in [9] was inactive.

Regarding `CC(C)COC(=O)c1ccc2cc(C(=O)O)ccc2c1`, the Activity in [1] was found to be 179%; in [4] it was 159%; in data set [6] it was 144%; in [7] it was 169%. The solubility entry in data set [2] is reported as “Soluble”.

`COc1ccc(/C=C/c2ccc3cc(O)c(C(=O)O)cc3c2)cc1`: the Activity in data set [1] was determined as 36%; in data set [4] it was 42.7%; in data set [6], 39.6%; in [7], 39%. The solubility result in data set [2] is given as “Soluble”.

Consider `CC(C)CCCc1ccc2ccc(C(=O)O)cc2c1`, for which the Activity in [1] came to 120%; in [4], 123%; in data set [6], 115%; in [7] it was 80%. In addition, the solubility entry in data set [2] was “Soluble”. In addition, the result in data set [3], in data set [5], in data set [8] and in [9] was inactive.

Regarding `O=C(O)c1cc2ccc(/C=C/c3ccccc3)cc2cc1C(=O)O`, the Activity was 66.7% in [1], 55% in [4], 37.1% in [6] and 38.6% in data set [7]. The solubility entry in data set [2] was “Soluble”.

Take `O=C(O)c1ccc2cc(C3CC3)ccc2c1`: the Activity in data set [1] is 97%; in data set [4] it was 97%; in data set [6], 97%; in [7] it was 94%. Also, the solubility result in [2] was “Soluble”. Further, the outcome in data set [3], in [5], in [8] and in data set [9] was inactive.

As to `CC(C)COCc1ccc2cc(C(=O)O)ccc2c1`, the Activity in data set [1] is 49%; in data set [4], 83%; in data set [6], 83%; in data set [7] it was 72%. Besides, the solubility entry in data set [2] is “Soluble”.

With `O=C(O)c1cc2cc(/C=C/c3ccccc3)ccc2oc1=O`, the Activity in data set [1] came to 92%; in data set [4] it was 95.1%; in [6], 114%; in data set [7] it was 119%. In addition, in data set [2], the solubility result is recorded as “Soluble”.

Take `O=C(O)c1ccc(CCc2ccc3cc(O)c(C(=O)O)cc3c2)cc1`: the Activity in data set [1] was 95.8%; in data set [4] it was 102%; in data set [6] it was 115%; in [7], 92.6%. In [2], the solubility entry was “Soluble”.

As to `O=C(O)c1cccc(/C=C/c2ccc3cc(O)c(C(=O)O)cc3c2)c1`, the Activity was found to be 70% in data set [1], 90.3% in data set [4], 76.8% in [6] and 61.4% in [7]. Besides, the solubility result in [2] was “Soluble”.

For `CC(C)CSCc1ccc2cc(C(=O)O)ccc2c1`, the Activity in [1] came out at 77%; in data set [4] it was 113%; in data set [6], 105%; in [7], 100%. For the same compound, in data set [2], the solubility entry is “Soluble”.

Turning to `COc1cccc(/C=C/c2ccc3cc(O)c(C(=O)O)cc3c2)c1`, the Activity was determined as 24.9% in [1], 52.4% in data set [4], 30.8% in data set [6] and 29.9% in [7]. Further, the solubility result in [2] is listed as “Soluble”.
